Source: ChEMBL document CHEMBL2034860, “Cytotoxic heterocyclic triterpenoids derived from betulin and betulinic acid” (Bioorg Med Chem, 2012)

Tests used:
[1] = tested on: CCRF-CEM; experiment: Cytotoxicity against human CCRF-CEM cells after 72 hrs by MTT assay; type: functional, cell-based
[2] = Solubility of the compound in water based media; type: physicochemical; details: buffer
[3] = tested on: K562; experiment: Cytotoxicity against human paclitaxel resistant K562 cells after 72 hrs by MTT assay; type: functional, cell-based; details: K562, 72 h
Outline: (§1)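 Cells seeded at 2500–30,000 per well according to cell type and pre-incubated 24 h at 37 °C, 5% CO2. Four-fold dilutions of compounds dissolved in 10% DMSO were added at time zero, in quadruplicate, then incubated 72 h. MTT was added for a further 1–4 h and formazan dissolved in 10% aq SDS (pH 5.5) overnight at 37 °C. OD was read at 540 nm. Survival was taken as % of mean control OD, and IC50 was read from dose-response curves.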

[4] = tested on: BJ; experiment: Cytotoxicity against human BJ cells after 72 hrs by MTT assay; type: cell-based; outline: as §1
[5] = tested on: K562; experiment: Cytotoxicity against human K562 cells after 72 hrs by MTT assay; type: functional, cell-based; details: K562, 72 h; outline: as §1
[6] = tested on: MRC5; experiment: Cytotoxicity against human MRC5 cells after 72 hrs by MTT assay; type: cell-based; details: MRC5, 72 h; outline: as §1
[7] = tested on: CCRF-CEM; experiment: Cytotoxicity against human daunorubicine resistant CEM cells after 72 hrs by MTT assay; type: functional, cell-based; outline: as §1
[8] = tested on: A549; experiment: Cytotoxicity against human A549 cells after 72 hrs by MTT assay; type: functional, cell-based; details: A549, 72 h; outline: as §1
[9] = tested on: HCT-116; experiment: Cytotoxicity against human p53-deficient HCT116 cells after 72 hrs by MTT assay; type: functional, cell-based; details: HCT-116, 72 h; outline: as §1
[10] = tested on: HCT-116; experiment: Cytotoxicity against human HCT116 cells after 72 hrs by MTT assay; type: functional, cell-based; details: HCT-116, 72 h; outline: as §1
[11] = Therapeutic index, ratio of IC50 for human BJ cells to IC50 for human CCRF-CEM cells; type: cell-based; details: BJ cells versus CCRF-CEM cells, read-out: Ratio IC50
[12] = Therapeutic index, ratio of IC50 for human BJ cells to IC50 for human K562 cells; type: cell-based; details: BJ cells versus K562 cells, read-out: Ratio IC50
[13] = Therapeutic index, ratio of IC50 for human BJ cells to IC50 for paclitaxel-resistant human K562 cells; type: cell-based; details: BJ cells versus paclitaxel-resistant K562 cells, read-out: Ratio IC50
[14] = Therapeutic index, ratio of IC50 for human MRC5 cells to IC50 for human CCRF-CEM cells; type: cell-based; details: MRC5 cells versus CCRF-CEM cells, read-out: Ratio IC50

Question: With `CC1(C)CC[C@]23CC[C@]4(C)[C@H](CC[C@@H]5[C@@]6(C)Cc7c(n[nH]c7O)C(C)(C)[C@@H]6CC[C@]54C)[C@H]2[C@H]1OC3` as the compound, how does the IC50 [1] read?
Answer: 33 µM

Question: What about the solubility [2] of the same compound?
Answer: Insoluble

Question: Which results are given for `CC(C)[C@@H]1CC[C@]2(C(=O)O)CC[C@]3(C)[C@H](CC[C@@H]4[C@@]5(C)Cc6c(n[nH]c6O)C(C)(C)[C@@H]5CC[C@]43C)[C@@H]12`?
Answer: IC50 [1]: 123 µM; solubility [2]: Insoluble

Question: Which IC50 [1] does the source give for `CC1(C)CC[C@]23CC[C@]4(C)[C@H](CC[C@@H]5[C@@]6(C)Cc7conc7C(C)(C)[C@@H]6CC[C@]54C)[C@H]2[C@H]1OC3` here?
Answer: > 250 µM

Question: What about the solubility [2] of the same compound?
Answer: Insoluble

Question: Which results are given for `CC1(C)CC[C@]23CC[C@]4(C)[C@H](CC[C@@H]5[C@@]6(C)Cc7cnoc7C(C)(C)[C@@H]6CC[C@]54C)[C@H]2[C@H]1OC3`?
Answer: IC50 [1]: > 250 µM; solubility [2]: Insoluble

Question: What does the source list for `CC1(C)CC[C@]23CC[C@]4(C)[C@H](CC[C@@H]5[C@@]6(C)Cc7sc(N)nc7C(C)(C)[C@@H]6CC[C@]54C)[C@H]2[C@H]1OC3`?
Answer: IC50 [1]: 85 µM; solubility [2]: Insoluble

Question: For `CC(C)[C@@H]1CC[C@]2(C(=O)O)CC[C@]3(C)[C@H](CC[C@@H]4[C@@]5(C)Cc6sc(N)nc6C(C)(C)[C@@H]5CC[C@]43C)[C@@H]12`, which IC50 [1] is on record?
Answer: 3 µM

Question: And the IC50 [3]?
Answer: 6.9 µM

Question: And the solubility [2]?
Answer: Insoluble

Question: What about the IC50 [4] of the same compound?
Answer: 24.9 µM

Question: What about the IC50 [5] of the same compound?
Answer: 4.8 µM

Question: And the IC50 [6]?
Answer: 15.7 µM

Question: And the IC50 [7]?
Answer: 11.2 µM

Question: And the IC50 [8]?
Answer: 7 µM

Question: And the IC50 [9]?
Answer: 4.3 µM

Question: And the IC50 [10]?
Answer: 5.1 µM

Question: With `CC1(C)CC[C@]23CC[C@]4(C)[C@H](CC[C@@H]5[C@@]6(C)Cc7sc(Br)nc7C(C)(C)[C@@H]6CC[C@]54C)[C@H]2[C@H]1OC3` as the compound, how does the IC50 [1] read?
Answer: 150 µM

Question: What about the solubility [2] of the same compound?
Answer: Insoluble

Question: What does the source list for `CC(C)[C@@H]1CC[C@]2(C(=O)O)CC[C@]3(C)[C@H](CC[C@@H]4[C@@]5(C)Cc6sc(Br)nc6C(C)(C)[C@@H]5CC[C@]43C)[C@@H]12`?
Answer: IC50 [1]: 11 µM; solubility [2]: Insoluble

Question: Which IC50 [1] does the source give for `CC1(C)CC[C@]23CC[C@]4(C)[C@H](CC[C@@H]5[C@@]6(C)C=C(N7CCOCC7)C(=O)C(C)(C)[C@@H]6CC[C@]54C)[C@H]2[C@H]1OC3` here?
Answer: 226 µM

Question: Which IC50 [1] does the source give for `CC1(C)CC[C@]23CC[C@]4(C)[C@H](CC[C@@H]5[C@@]6(C)C=C(O)C(=O)C(C)(C)[C@@H]6CC[C@]54C)[C@H]2[C@H]1OC3` here?
Answer: 25 µM

Question: Which results are given for `CC(C)[C@@H]1CC[C@]2(C(=O)O)CC[C@]3(C)[C@H](CC[C@@H]4[C@@]5(C)CC(Br)C(=O)C(C)(C)[C@@H]5CC[C@]43C)[C@@H]12` (mixture of isomers)?
Answer: IC50 [1]: 1 µM; IC50 [3]: 1.7 µM; selectivity ratio [11]: > 10; IC50 [4]: 17.8 µM; IC50 [5]: 1.6 µM; selectivity ratio [12]: > 10; selectivity ratio [13]: > 10; IC50 [6]: 14.6 µM; IC50 [7]: 11.4 µM; IC50 [8]: 11.9 µM; IC50 [9]: 4.1 µM; IC50 [10]: 4.3 µM; selectivity ratio [14]: > 10

Question: With `CC1(C)CC[C@]23CC[C@]4(C)[C@H](CC[C@@H]5[C@@]6(C)CC(Br)C(=O)C(C)(C)[C@@H]6CC[C@]54C)[C@H]2[C@H]1OC3` (mixture of isomers) as the compound, how does the IC50 [1] read?
Answer: > 250 µM

Question: Which IC50 [1] does the source give for `C=C(C)[C@@H]1CC[C@]2(C(=O)O)CC[C@]3(C)[C@H](CC[C@@H]4[C@@]5(C)Cc6c(n[nH]c6O)C(C)(C)C5CC[C@]43C)[C@@H]12` (single isomer, unassigned) here?
Answer: 22 µM

Question: And the solubility [2]?
Answer: Insoluble

Question: Which IC50 [1] does the source give for `CC(C)[C@@H]1CC[C@]2(C(=O)O)CC[C@]3(C)[C@H](CC[C@@H]4[C@@]5(C)CCC(=O)C(C)(C)[C@@H]5CC[C@]43C)[C@@H]12` [DIHYDROBETULONIC ACID] here?
Answer: 4 µM

Question: And the IC50 [3]?
Answer: 4 µM

Question: And the IC50 [4]?
Answer: 22.6 µM

Question: What about the IC50 [5] of the same compound?
Answer: 2.5 µM

Question: And the IC50 [6]?
Answer: 11.7 µM

Question: What about the IC50 [7] of the same compound?
Answer: 9.4 µM

Question: What about the IC50 [8] of the same compound?
Answer: 5.9 µM

Question: What about the IC50 [9] of the same compound?
Answer: 6.1 µM

Question: And the IC50 [10]?
Answer: 4.1 µM
